Legend:
Cynomolgus monkey [1] = experiment: Uptake in anesthetized cynomolgus monkey medulla after 3.5 mins; assay type: ADME, organism-based, Medulla of organ; conditions: in vivo
Summary of the method: (§1)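 Baseline microPET scan (P4 scanner) of anesthetized cynomolgus monkeys after injection of the carbon-11 labelled nortropane tracer. Two baseline studies were run per tracer. Radioactivity was followed over time in regional brain time-activity curves.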

Cynomolgus monkey [2] = experiment: Uptake in anesthetized cynomolgus monkey medulla after 6.5 mins; assay type: ADME, organism-based, Medulla of organ; conditions: in vivo; summary of the method: as §1
Cynomolgus monkey [3] = experiment: Uptake in anesthetized cynomolgus monkey cerebellum after 0.5 mins; assay type: ADME, organism-based; conditions: in vivo
Summary of the method: (§2)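 Baseline microPET (Concorde P4) regional brain time-activity curves in anesthetized cynomolgus monkey following injection of the [11C]-labelled tracer, with radioactivity followed over the scan.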

Cynomolgus monkey [4] = experiment: Uptake in anesthetized cynomolgus monkey cerebellum after 95.0 mins; assay type: ADME, organism-based; conditions: in vivo; summary of the method: as §2
Cynomolgus monkey [5] = experiment: Uptake in anesthetized cynomolgus monkey frontal after 65.0 mins; assay type: ADME, organism-based, Frontal cortex; conditions: in vivo; summary of the method: as §1
Cynomolgus monkey [6] = experiment: Uptake in anesthetized cynomolgus monkey frontal after 75.0 mins; assay type: ADME, organism-based, Frontal cortex; conditions: in vivo, 1.25 h; summary of the method: as §1
Cynomolgus monkey [7] = experiment: Uptake in anesthetized cynomolgus monkey frontal after 105.0 mins; assay type: ADME, organism-based, Frontal cortex; conditions: in vivo, 1.75 h; summary of the method: as §1
Cynomolgus monkey [8] = experiment: Uptake in anesthetized cynomolgus monkey occipital after 4.5 mins; assay type: ADME, organism-based, Occipital cortex; conditions: in vivo, 0.075 h; summary of the method: as §1
Cynomolgus monkey [9] = experiment: Uptake in anesthetized cynomolgus monkey occipital after 12.5 mins; assay type: ADME, organism-based, Macaca mulatta, Occipital cortex; conditions: rhesus monkey, in vivo; summary of the method: as §1
Cynomolgus monkey [10] = experiment: Uptake in anesthetized cynomolgus monkey occipital after 15.5 mins; assay type: ADME, organism-based, Macaca mulatta, Occipital cortex; conditions: rhesus monkey, in vivo; summary of the method: as §1
Cynomolgus monkey [11] = experiment: Uptake in anesthetized cynomolgus monkey occipital after 55.0 mins; assay type: ADME, organism-based, Occipital cortex; conditions: in vivo; summary of the method: as §1
Cynomolgus monkey [12] = experiment: Uptake in anesthetized cynomolgus monkey occipital after 65.0 mins; assay type: ADME, organism-based, Macaca mulatta, Occipital cortex; conditions: rhesus monkey, in vivo; summary of the method: as §1
Cynomolgus monkey [13] = experiment: Uptake in anesthetized cynomolgus monkey occipital after 85.0 mins; assay type: ADME, organism-based, Macaca mulatta, Occipital cortex; conditions: rhesus monkey, in vivo; summary of the method: as §1
Cynomolgus monkey [14] = experiment: Uptake in anesthetized cynomolgus monkey frontal after 0.5 mins; assay type: ADME, organism-based, Frontal cortex; conditions: in vivo; summary of the method: as §2
Cynomolgus monkey [15] = experiment: Uptake in anesthetized cynomolgus monkey frontal after 22.5 mins; assay type: ADME, organism-based, Frontal cortex; conditions: in vivo, 0.375 h; summary of the method: as §1
Cynomolgus monkey [16] = experiment: Uptake in anesthetized cynomolgus monkey putamen after 125.0 mins; assay type: ADME, organism-based; conditions: in vivo
Summary of the method: (§3)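 Baseline microPET (Concorde P4) scan in anesthetized cynomolgus monkeys after injection of the carbon-11 labeled tracer, with no chase drug. Regional brain time-activity curves were followed over the scan. Tracer radiochemical purity and specific activity were determined by analytical HPLC at the time of injection.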

Cynomolgus monkey [17] = experiment: Uptake in anesthetized cynomolgus monkey putamen after 135.0 mins; assay type: ADME, organism-based; conditions: in vivo, 2.25 h; summary of the method: as §3
Cynomolgus monkey [18] = experiment: Uptake in anesthetized cynomolgus monkey thalamus after 125.0 mins; assay type: ADME, organism-based; conditions: in vivo; summary of the method: as §3
Cynomolgus monkey [19] = experiment: Uptake in anesthetized cynomolgus monkey thalamus after 135.0 mins; assay type: ADME, organism-based; conditions: in vivo, 2.25 h; summary of the method: as §3
Cynomolgus monkey [20] = experiment: Uptake in anesthetized cynomolgus monkey pons after 125.0 mins; assay type: ADME, organism-based; conditions: in vivo; summary of the method: as §3
Cynomolgus monkey [21] = experiment: Uptake in anesthetized cynomolgus monkey pons after 135.0 mins; assay type: ADME, organism-based; conditions: in vivo, 2.25 h; summary of the method: as §3
Cynomolgus monkey [22] = experiment: Ratio of uptake in putamen to cerebellum of anesthetized cynomolgus monkey after 65 mins; assay type: ADME, organism-based; conditions: in vivo
Summary of the method: (§4)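 Baseline microPET (Concorde P4) in anesthetized cynomolgus monkey after injection of the [11C]-labelled tracer. Regional time-activity curves were taken, and each region's uptake was divided by cerebellum uptake (low-SERT reference) at 65, 85 and 105 min postinjection.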

Cynomolgus monkey [23] = experiment: Ratio of uptake in thalamus to cerebellum of anesthetized cynomolgus monkey after 65 mins; assay type: ADME, organism-based; conditions: in vivo; summary of the method: as §4
Cynomolgus monkey [24] = experiment: Ratio of uptake in midbrain to cerebellum of anesthetized cynomolgus monkey after 65 mins; assay type: ADME, organism-based; conditions: in vivo; summary of the method: as §4
Cynomolgus monkey [25] = experiment: Uptake in anesthetized cynomolgus monkey cerebellum after 125.0 mins; assay type: ADME, organism-based, Macaca mulatta; conditions: rhesus monkey, in vivo; summary of the method: as §2
Cynomolgus monkey [26] = experiment: Uptake in anesthetized cynomolgus monkey frontal after 135.0 mins; assay type: ADME, organism-based, Frontal cortex; conditions: in vivo, 2.25 h; summary of the method: as §1
Cynomolgus monkey [27] = experiment: Ratio of uptake in occipital to cerebellum of anesthetized cynomolgus monkey after 85 mins; assay type: ADME, organism-based; conditions: in vivo; summary of the method: as §4
Cynomolgus monkey [28] = experiment: Ratio of uptake in caudate to cerebellum of anesthetized cynomolgus monkey after 105 mins; assay type: ADME, organism-based; conditions: in vivo, 1.75 h; summary of the method: as §4
Cynomolgus monkey [29] = experiment: Ratio of uptake in putamen to cerebellum of anesthetized cynomolgus monkey after 105 mins; assay type: ADME, organism-based; conditions: in vivo, 1.75 h; summary of the method: as §4
Cynomolgus monkey [30] = experiment: Ratio of uptake in midbrain to cerebellum of anesthetized cynomolgus monkey after 105 mins; assay type: ADME, organism-based; conditions: in vivo, 1.75 h; summary of the method: as §4
Cynomolgus monkey [31] = experiment: Ratio of uptake in frontal to cerebellum of anesthetized cynomolgus monkey after 105 mins; assay type: ADME, organism-based; conditions: in vivo, 1.75 h; summary of the method: as §4
Cynomolgus monkey [32] = experiment: Ratio of uptake in occipital to cerebellum of anesthetized cynomolgus monkey after 105 mins; assay type: ADME, organism-based; conditions: in vivo, 1.75 h; summary of the method: as §4
Cynomolgus monkey [33] = experiment: Uptake in anesthetized cynomolgus monkey caudate after 9.5 mins; assay type: ADME, organism-based, Caudate nucleus; conditions: in vivo; summary of the method: as §2
Cynomolgus monkey [34] = experiment: Uptake in anesthetized cynomolgus monkey caudate after 27.5 mins; assay type: ADME, organism-based, Caudate nucleus; conditions: in vivo; summary of the method: as §2
Cynomolgus monkey [35] = experiment: Uptake in anesthetized cynomolgus monkey caudate after 35.0 mins; assay type: ADME, organism-based, Caudate nucleus; conditions: in vivo; summary of the method: as §2
Cynomolgus monkey [36] = experiment: Uptake in anesthetized cynomolgus monkey caudate after 45.0 mins; assay type: ADME, organism-based, Caudate nucleus; conditions: in vivo, 0.75 h; summary of the method: as §2
Cynomolgus monkey [37] = experiment: Uptake in anesthetized cynomolgus monkey putamen after 1.5 mins; assay type: ADME, organism-based; conditions: in vivo, 0.025 h; summary of the method: as §3
Cynomolgus monkey [38] = experiment: Uptake in anesthetized cynomolgus monkey caudate after 125.0 mins; assay type: ADME, organism-based, Caudate nucleus; conditions: in vivo; summary of the method: as §2
Cynomolgus monkey [39] = experiment: Ratio of uptake in pons to cerebellum of anesthetized cynomolgus monkey after 65 mins; assay type: ADME, organism-based; conditions: in vivo; summary of the method: as §4
Cynomolgus monkey [40] = experiment: Ratio of uptake in thalamus to cerebellum of anesthetized cynomolgus monkey after 85 mins; assay type: ADME, organism-based; conditions: in vivo; summary of the method: as §4
Cynomolgus monkey [41] = experiment: Ratio of uptake in pons to cerebellum of anesthetized cynomolgus monkey after 85 mins; assay type: ADME, organism-based; conditions: in vivo; summary of the method: as §4
Cynomolgus monkey [42] = experiment: Ratio of uptake in medulla to cerebellum of anesthetized cynomolgus monkey after 85 mins; assay type: ADME, organism-based; conditions: in vivo; summary of the method: as §4
Cynomolgus monkey [43] = experiment: Ratio of uptake in frontal to cerebellum of anesthetized cynomolgus monkey after 85 mins; assay type: ADME, organism-based; conditions: in vivo; summary of the method: as §4
Cynomolgus monkey [44] = experiment: Uptake in anesthetized cynomolgus monkey midbrain after 27.5 mins; assay type: ADME, organism-based; conditions: in vivo; summary of the method: as §1
Cynomolgus monkey [45] = experiment: Uptake in anesthetized cynomolgus monkey midbrain after 35.0 mins; assay type: ADME, organism-based; conditions: in vivo; summary of the method: as §1
Cynomolgus monkey [46] = experiment: Uptake in anesthetized cynomolgus monkey midbrain after 45.0 mins; assay type: ADME, organism-based; conditions: in vivo, 0.75 h; summary of the method: as §1
Cynomolgus monkey [47] = experiment: Uptake in anesthetized cynomolgus monkey midbrain after 95.0 mins; assay type: ADME, organism-based; conditions: in vivo; summary of the method: as §1
Cynomolgus monkey [48] = experiment: Uptake in anesthetized cynomolgus monkey pons after 15.5 mins; assay type: ADME, organism-based; conditions: in vivo; summary of the method: as §3
Cynomolgus monkey [49] = experiment: Uptake in anesthetized cynomolgus monkey pons after 45.0 mins; assay type: ADME, organism-based; conditions: in vivo, 0.75 h; summary of the method: as §3
Cynomolgus monkey [50] = experiment: Uptake in anesthetized cynomolgus monkey pons after 55.0 mins; assay type: ADME, organism-based; conditions: in vivo; summary of the method: as §3
Cynomolgus monkey [51] = experiment: Uptake in anesthetized cynomolgus monkey pons after 85.0 mins; assay type: ADME, organism-based; conditions: in vivo; summary of the method: as §3
Cynomolgus monkey [52] = experiment: Uptake in anesthetized cynomolgus monkey thalamus after 18.5 mins; assay type: ADME, organism-based; conditions: in vivo; summary of the method: as §3
Cynomolgus monkey [53] = experiment: Uptake in anesthetized cynomolgus monkey thalamus after 55.0 mins; assay type: ADME, organism-based; conditions: in vivo; summary of the method: as §3
Cynomolgus monkey [54] = experiment: Uptake in anesthetized cynomolgus monkey thalamus after 115.0 mins; assay type: ADME, organism-based; conditions: in vivo; summary of the method: as §3

Compound: [11CH3]OC(=O)[C@@H]1C2CCC(C[C@@H]1c1cccc(/C=C/Br)c1)N2 (some centres undefined)
- Drug uptake (Cynomolgus monkey [1]): 2.5
- Drug uptake (Cynomolgus monkey [2]): 5.27
- Drug uptake (Cynomolgus monkey [3]): 0.01
- Drug uptake (Cynomolgus monkey [4]): 4.09
- Drug uptake (Cynomolgus monkey [5]): 3.8
- Drug uptake (Cynomolgus monkey [6]): 3.78
- Drug uptake (Cynomolgus monkey [7]): 3.7
- Drug uptake (Cynomolgus monkey [8]): 2.14
- Drug uptake (Cynomolgus monkey [9]): 4.08
- Drug uptake (Cynomolgus monkey [10]): 4.55
- Drug uptake (Cynomolgus monkey [11]): 5.3
- Drug uptake (Cynomolgus monkey [12]): 5.14
- Drug uptake (Cynomolgus monkey [13]): 5.21
- Drug uptake (Cynomolgus monkey [14]): 0.01
- Drug uptake (Cynomolgus monkey [15]): 3.47
- Drug uptake (Cynomolgus monkey [16]): 6.69
- Drug uptake (Cynomolgus monkey [17]): 6.51
- Drug uptake (Cynomolgus monkey [18]): 6.09
- Drug uptake (Cynomolgus monkey [19]): 5.83
- Drug uptake (Cynomolgus monkey [20]): 6.47
- Drug uptake (Cynomolgus monkey [21]): 7.4
- Ratio (Cynomolgus monkey [22]): 1.5
- Ratio (Cynomolgus monkey [23]): 1.3
- Ratio (Cynomolgus monkey [24]): 1.6
- Drug uptake (Cynomolgus monkey [25]): 3.74
- Drug uptake (Cynomolgus monkey [26]): 3.43
- Ratio (Cynomolgus monkey [27]): 0.9
- Ratio (Cynomolgus monkey [28]): 1.7
- Ratio (Cynomolgus monkey [29]): 1.8
- Ratio (Cynomolgus monkey [30]): 1.9
- Ratio (Cynomolgus monkey [31]): 1.2
- Ratio (Cynomolgus monkey [32]): 0.9
- Drug uptake (Cynomolgus monkey [33]): 4.35
- Drug uptake (Cynomolgus monkey [34]): 5.98
- Drug uptake (Cynomolgus monkey [35]): 6.21
- Drug uptake (Cynomolgus monkey [36]): 6.63
- Drug uptake (Cynomolgus monkey [37]): 0.3
- Drug uptake (Cynomolgus monkey [38]): 5.66
- Ratio (Cynomolgus monkey [39]): 1.5
- Ratio (Cynomolgus monkey [40]): 1.5
- Ratio (Cynomolgus monkey [41]): 1.6
- Ratio (Cynomolgus monkey [42]): 1.6
- Ratio (Cynomolgus monkey [43]): 1.2
- Drug uptake (Cynomolgus monkey [44]): 7.01
- Drug uptake (Cynomolgus monkey [45]): 7.4
- Drug uptake (Cynomolgus monkey [46]): 7.58
- Drug uptake (Cynomolgus monkey [47]): 7.89
- Drug uptake (Cynomolgus monkey [48]): 5.76
- Drug uptake (Cynomolgus monkey [49]): 6.91
- Drug uptake (Cynomolgus monkey [50]): 7.56
- Drug uptake (Cynomolgus monkey [51]): 7.24
- Drug uptake (Cynomolgus monkey [52]): 5.21
- Drug uptake (Cynomolgus monkey [53]): 6.4
- Drug uptake (Cynomolgus monkey [54]): 6.26

Source: ChEMBL document CHEMBL1137333, “Synthesis, radiosynthesis, and biological evaluation of carbon-11 labeled 2beta-carbomethoxy-3beta-(3'-((Z)-2-haloethenyl)phenyl)nortropanes: candidate radioligands for in vivo imaging of the serotonin transporter with positron emission tomography” (J Med Chem, 2006)
